Data reported in ChEMBL document CHEMBL3272036, “Reactions of 2-acyloxyisobutyryl halides with nucleosides. Synthesis and biological evaluation of some 3"-acyl and 3',5'-diacyl derivatives of 1-beta-D-arabinofuranosylcytosine” (J Med Chem, 1976).
Converted amounts (≈) assume the structure as drawn. The source made the active and inactive calls. No cut-off for these calls is given here.

Assays:
Vaccinia virus = assay: Antiviral activity against Vaccinia virus IHD infected in African green monkey BGM cells assessed as plaque reduction measured on day 5 by disk diffusion assay; type: functional; details: Orthopoxvirus vaccinia, 120 h, read-out: ED50 (the source's name)
Herpesviridae sp. = assay: Antiviral activity against Herpes Simplex virus HF infected in African green monkey BGM cells assessed as plaque reduction measured on day 5 by disk diffusion assay; type: functional; details: 120 h, read-out: ED50 (the source's name)
L1210 [1] = assay: Antitumor activity against mouse L1210 cells allografted in BDF1 mouse assessed as increase in life span at 200 mg/kg, ip administered as single dose relative to vehicle-treated control; type: functional; details: route intraperitoneal
Method in brief: (§1)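 Single intraperitoneal injection given 24 h after the leukemic cells were introduced, at 100, 200, 500 or 1000 mg/kg. Read-out is % increase in life span (ILS), with the count of 30-day survivors per group recorded (group sizes 7–8 mice).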

L1210 [2] = assay: Antitumor activity against mouse L1210 cells allografted in BDF1 mouse assessed as survival at 200 mg/kg, ip administered as single dose measured on day 30 relative to vehicle-treated control; type: functional, organism-based; design: dose 200 mg/kg
Method in brief: (§2)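 Leukemic L1210 cells were introduced into mice. Each compound was then given as a single intraperitoneal injection 24 h later. Activity is expressed as % increase in life span (ILS), with the count of 30-day survivors per group. Doses tested were 100, 200, 500 and 1000 mg/kg.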

HeLa = assay: Cytotoxicity against human HeLa cells after 48 hrs by Coulter counter analysis; type: functional; details: read-out: ED50 (the source's name)
L1210 [3] = assay: Antitumor activity against mouse L1210 cells allografted in BDF1 mouse assessed as survival at 1000 mg/kg, ip administered as single dose measured on day 30 relative to vehicle-treated control; type: functional, organism-based; design: dose 1000 mg/kg; method in brief: as §2
L1210 [4] = assay: Antitumor activity against mouse L1210 cells allografted in BDF1 mouse assessed as increase in life span at 500 mg/kg, ip administered as single dose relative to vehicle-treated control; type: functional; details: route intraperitoneal; method in brief: as §1
L1210 [5] = assay: Antitumor activity against mouse L1210 cells allografted in BDF1 mouse assessed as increase in life span at 1000 mg/kg, ip administered as single dose relative to vehicle-treated control; type: functional; details: route intraperitoneal; method in brief: as §1
L1210 [6] = assay: Antitumor activity against mouse L1210 cells allografted in BDF1 mouse assessed as survival at 100 mg/kg, ip administered as single dose measured on day 30 relative to vehicle-treated control; type: functional, organism-based; design: dose 100 mg/kg; method in brief: as §2
L1210 [7] = assay: Antitumor activity against mouse L1210 cells allografted in BDF1 mouse assessed as increase in life span at 100 mg/kg, ip administered as single dose relative to vehicle-treated control; type: functional; details: route intraperitoneal; method in brief: as §1

SMILES	EC50 (Vaccinia virus)	EC50 (Herpesviridae sp.)	ILS at 200 mg/kg (L1210 [1])	Activity (L1210 [2])	EC50 (HeLa)	Activity (L1210 [3])	ILS at 500 mg/kg (L1210 [4])	ILS at 1000 mg/kg (L1210 [5])	Activity (L1210 [6])	ILS at 100 mg/kg (L1210 [7])
CCCCCCC/C=C\C(=O)O[C@H]1[C@H](O)[C@H](n2ccc(N)nc2=O)O[C@@H]1CO.Cl	110 nM	230 nM	22%	inactive	0.06 µg/mL	–	–	–	–	–
CCCCCCCCCC(=O)OC[C@H]1O[C@@H](n2ccc(N)nc2=O)[C@@H](O)[C@@H]1OC(=O)CCCCCCCCC	350 nM	780 nM	> 214%	–	0.11 µg/mL (≈ 0.199 µM)	inactive	> 205%	-4%	–	–
CCCCCCCCC(=O)OC[C@H]1O[C@@H](n2ccc(N)nc2=O)[C@@H](O)[C@@H]1OC(=O)CCCCCCCC.Cl	190 nM	520 nM	71%	inactive	0.08 µg/mL	–	–	–	–	–
CCCCCCCC(=O)OC[C@H]1O[C@@H](n2ccc(N)nc2=O)[C@@H](O)[C@@H]1OC(=O)CCCCCCC.Cl	220 nM	2600 nM	20%	inactive	0.13 µg/mL	inactive	–	46%	inactive	-28%
Cl.Nc1ccn([C@@H]2O[C@H](CO)[C@@H](OC(=O)Cc3ccccc3)[C@@H]2O)c(=O)n1	460 nM	1500 nM	8%	inactive	0.11 µg/mL	–	–	–	–	–
CCCCCCCCCCCCCCCCCCCC(=O)OC[C@H]1O[C@@H](n2ccc(N)nc2=O)[C@@H](O)[C@@H]1OC(=O)CCCCCCCCCCCCCCCCCCC	> 30000 nM	> 30000 nM	39%	inactive	> 10 µg/mL	–	–	> 205%	inactive	87%
CCCCCCCCCCCCCCCCCC(=O)OC[C@H]1O[C@@H](n2ccc(N)nc2=O)[C@@H](O)[C@@H]1OC(=O)CCCCCCCCCCCCCCCCC	> 30000 nM	> 30000 nM	124%	inactive	10 µg/mL (≈ 12.9 µM)	–	–	> 328%	–	–
CC(=O)OC[C@H]1O[C@@H](n2ccc(N)nc2=O)[C@@H](O)[C@@H]1OC(C)=O.Cl	3200 nM	16000 nM	10%	inactive	0.06 µg/mL	–	–	–	–	–
CCCCCCCCC(=O)O[C@H]1[C@H](O)[C@H](n2ccc(N)nc2=O)O[C@@H]1CO	100 nM	300 nM	59%	inactive	0.05 µg/mL (≈ 0.13 µM)	–	> 189%	> 142%	–	–
C=CCCCCCCCC(=O)OC[C@H]1O[C@@H](n2ccc(N)nc2=O)[C@@H](O)[C@@H]1OC(=O)CCCCCCCC=C.Cl	–	–	–	–	0.1 µg/mL	–	–	–	–	–
CCCCCCCC/C=C\CCCCCCCCCCCC(=O)OC[C@H]1O[C@@H](n2ccc(N)nc2=O)[C@@H](O)[C@@H]1OC(=O)CCCCCCCCCCC/C=C\CCCCCCCC	> 30000 nM	> 30000 nM	86%	inactive	> 10 µg/mL	–	–	–	inactive	58%
CCCCCCCCCCCC(=O)OC[C@H]1O[C@@H](n2ccc(N)nc2=O)[C@@H](O)[C@@H]1OC(=O)CCCCCCCCCCC	2050 nM	7200 nM	> 285%	Active	0.5 µg/mL (≈ 0.823 µM)	–	–	> 260%	–	–
CCCCCCCCCCCCCCCCCCCCCC(=O)OC[C@H]1O[C@@H](n2ccc(N)nc2=O)[C@@H](O)[C@@H]1OC(=O)CCCCCCCCCCCCCCCCCCCCC	> 30000 nM	> 30000 nM	27%	inactive	> 10 µg/mL	inactive	–	113%	inactive	10%
CCCCCC(=O)OC[C@H]1O[C@@H](n2ccc(N)nc2=O)[C@@H](O)[C@@H]1OC(=O)CCCCC	220 nM	900 nM	11%	inactive	0.07 µg/mL (≈ 0.159 µM)	–	–	–	inactive	4%
CCCC(=O)OC[C@H]1O[C@@H](n2ccc(N)nc2=O)[C@@H](O)[C@@H]1OC(=O)CCC	1150 nM	5200 nM	8%	inactive	0.11 µg/mL (≈ 0.287 µM)	–	–	–	inactive	14%
CCCCCCCC/C=C/CCCCCCCC(=O)O[C@H]1[C@H](O)[C@H](n2ccc(N)nc2=O)O[C@@H]1CO	940 nM	1500 nM	> 258%	–	0.05 µg/mL (≈ 0.0985 µM)	–	–	–	–	> 246%
CCCCCCCCCCCCCC(=O)OC[C@H]1O[C@@H](n2ccc(N)nc2=O)[C@@H](O)[C@@H]1OC(=O)CCCCCCCCCCCCC	5700 nM	10000 nM	> 240%	Active	1.4 µg/mL (≈ 2.11 µM)	inactive	> 105%	-12%	–	> 255%
C=CCCCCCCCCC(=O)O[C@H]1[C@H](O)[C@H](n2ccc(N)nc2=O)O[C@@H]1CO	110 nM	440 nM	49%	inactive	0.05 µg/mL (≈ 0.122 µM)	–	> 191%	> 52%	–	–
Cl.Nc1ccn([C@@H]2O[C@H](COC(=O)Cc3ccccc3)[C@@H](OC(=O)Cc3ccccc3)[C@@H]2O)c(=O)n1	2300 nM	1300 nM	29%	inactive	0.13 µg/mL	–	–	–	–	–
CCCCCCCCCCCCCCCCCC(=O)O[C@H]1[C@H](O)[C@H](n2ccc(N)nc2=O)O[C@@H]1CO	380 nM	700 nM	> 228%	–	0.13 µg/mL (≈ 0.255 µM)	inactive	–	-23%	Active	> 219%
CCCCCCCC/C=C\CCCCCCCC(=O)O[C@H]1[C@H](O)[C@H](n2ccc(N)nc2=O)O[C@@H]1CO	730 nM	940 nM	67%	inactive	0.06 µg/mL (≈ 0.118 µM)	–	–	–	–	–
CCCCCCCCCCC(=O)O[C@H]1[C@H](O)[C@H](n2ccc(N)nc2=O)O[C@@H]1CO	100 nM	120 nM	> 125%	–	0.04 µg/mL (≈ 0.0972 µM)	–	> 99%	–	–	> 127%
CCCCCCCCCCCCCCCC(=O)OC[C@H]1O[C@@H](n2ccc(N)nc2=O)[C@@H](O)[C@@H]1OC(=O)CCCCCCCCCCCCCCC	30000 nM	> 30000 nM	> 255%	–	> 10 µg/mL	–	–	> 237%	–	–
